pIC50: −log10 of the molar value.
Key:
[1] = tested on: panel of NSCLC cell lines; test: Proliferation of panel of NSCLC cell lines; type: cell-based; conditions: Homo sapiens, read-out: IC50 range over panel of NSCLC cell lines
Method in brief: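 Cell lines from ATCC were cultured per the supplier's protocol and tested by MTT assay per the kit protocol. Each concentration was run in six repeats, in at least two independent experiments. IC50 values were obtained by curve fitting.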

[2] = Rate of reaction of prodrugs with 4 mM GSH; type: in vitro ADME; conditions: for kGSH/kGSH (mean ± SD): rate with GSH alone, normalised to itself
PARP-1 enzyme = PARP-1 enzyme (Homo sapiens, UniProt P09874); test: PARP-1 enzyme inhibition; type: biochemical; conditions: presence or absence of GSH (4 mM)/GSTP1 (40 nM)
[3] = tested on: A549 lung adenocarcinoma cells; test: Immunoblot analysis of glutathionylation, stress signaling and apoptosis; type: cell-based, human
Method in brief: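 A549 lysates from cells treated with test compound (1 μM for the apoptosis markers) were immunoblotted for p38, eIF2α phosphorylation, CHOP, BiP, ATF4, p53 Ser15, Puma, and cleaved caspases 8, 3 and 7 and PARP. […] Blots are representative of at least three independent experiments.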

[4] = tested on: A549 human lung adenocarcinoma xenografts; test: A549 xenograft tumor growth; type: in vivo, NCr nu/nu athymic mice; conditions: 92 μmol/kg intravenously, 2 times a week for 4 weeks; compared to 1 or saline controls
[5] = Analysis of metabolites in resected tumors; type: in vivo, NCr nu/nu athymic mice; conditions: resected tumors after 92 μmol/kg i.v., 2 times a week for 4 weeks
Method in brief: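 A549 cells, passaged at most four times in RPMI 1640 with 10% FBS, were harvested at 70–80% confluence and implanted s.c. at 5 × 10^6 cells/0.2 mL PBS into NCr nu/nu mice. At about 3 mm × 3 mm, mice were randomised into groups of 12. Test compound was given by tail vein at 92 μmol/kg in 20 μL DMSO, twice weekly for 4 weeks. Tumours were removed at euthanasia right after the last dose and frozen immediately for metabolite analysis.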

A549 cells = test: Colony forming assay; type: cell-based, human; conditions: A549, combination treatment of 14 and 13
recombinant GSTP1 = test: GSTP1-catalyzed reaction of prodrug with GSH; type: in vitro ADME; conditions: recombinant GSTP1 versus GSH alone
Method in brief: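 Kinetics were run at 37 °C by UV–visible spectrophotometry in 0.1 M phosphate buffer pH 7.4 with 50 μM DTPA and 4 mM GSH, with or without 40 nM GST. Substrate (typically 10 μM) was added after buffer and enzyme reached thermal equilibrium. Absorbance was followed at 302 nm, and the rate came from a first-order exponential fit.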

H1703 NSCLC cells = test: Alkaline Comet assay; type: cell-based, human; conditions: H1703, 24 h treatment, 5 μM
caspase 7 = test: Activation of apoptosis; type: cell-based; conditions: same concentration of 5b and 1
A549 NSCLC cells = test: Cellular uptake and metabolism by LC/MS; type: in vitro ADME, human; conditions: A549, 10 μM, any time point from 5 min to 1 h
Method in brief: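 A549 cells were plated in 75 cm2 flasks overnight at 37 °C, then exposed to 10 μM test compound for varying times. Cells were lysed by scraping in 10 mM HCl/acetonitrile, 5% sulfosalicylic acid was added, and samples were spun at 12000g for 15 min and filtered. Analysis was by Q-TOF LC/MS in positive ion mode: C18 column, water/acetonitrile/0.1% formic acid gradient, extracted ion chromatograms at [M+H]+, with a lysate spiked with authentic compound as reference.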

Sequence of PARP-1 enzyme (P09874 whole entry): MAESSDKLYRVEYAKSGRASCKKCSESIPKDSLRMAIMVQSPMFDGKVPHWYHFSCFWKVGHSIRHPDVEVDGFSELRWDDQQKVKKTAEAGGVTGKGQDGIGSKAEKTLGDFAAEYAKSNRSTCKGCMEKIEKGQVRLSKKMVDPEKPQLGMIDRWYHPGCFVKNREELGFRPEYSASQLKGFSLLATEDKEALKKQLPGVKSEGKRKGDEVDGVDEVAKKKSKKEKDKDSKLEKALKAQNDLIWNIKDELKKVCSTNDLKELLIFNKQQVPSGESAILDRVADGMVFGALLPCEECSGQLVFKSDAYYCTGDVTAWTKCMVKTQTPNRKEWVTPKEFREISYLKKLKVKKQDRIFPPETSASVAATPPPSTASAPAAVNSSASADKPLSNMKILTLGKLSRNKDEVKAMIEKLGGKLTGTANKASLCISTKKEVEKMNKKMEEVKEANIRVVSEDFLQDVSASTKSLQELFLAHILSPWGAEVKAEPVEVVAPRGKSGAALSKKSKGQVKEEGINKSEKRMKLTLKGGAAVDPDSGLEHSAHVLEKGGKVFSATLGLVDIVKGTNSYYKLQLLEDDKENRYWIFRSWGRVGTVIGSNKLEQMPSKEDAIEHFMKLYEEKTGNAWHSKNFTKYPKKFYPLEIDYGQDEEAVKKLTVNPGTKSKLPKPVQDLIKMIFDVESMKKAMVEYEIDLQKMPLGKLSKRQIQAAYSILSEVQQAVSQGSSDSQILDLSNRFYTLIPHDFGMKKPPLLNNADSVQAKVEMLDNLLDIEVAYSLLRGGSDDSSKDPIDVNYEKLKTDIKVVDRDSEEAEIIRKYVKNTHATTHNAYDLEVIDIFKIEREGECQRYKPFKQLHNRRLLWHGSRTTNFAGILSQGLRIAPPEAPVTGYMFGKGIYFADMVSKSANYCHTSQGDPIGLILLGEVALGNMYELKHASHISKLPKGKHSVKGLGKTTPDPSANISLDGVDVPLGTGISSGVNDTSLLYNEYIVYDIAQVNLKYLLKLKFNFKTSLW

Compound	pIC50 [1]	kGSH/kGSH (mean ± SD) [2]	effect on tumor growth [4]	parent drug and liberated PARP-1 inhibitor in tumors [5]	apoptotic signal (cleaved caspase 7) (caspase 7)	also measured
O=C(c1cccc(Cc2n[nH]c(=O)c3ccccc23)c1)N1CCN(/[N+]([O-])=N/Oc2ccc([N+](=O)[O-])cc2[N+](=O)[O-])CC1 [Compound 5a]	4.70 to 5.52	–	–	–	–	–
CN(C)/[N+]([O-])=N\Oc1cc(O/N=[N+](\[O-])N2CCN(C(=O)c3cc(Cc4n[nH]c(=O)c5ccccc45)ccc3F)CC2)c([N+](=O)[O-])cc1[N+](=O)[O-] [Compound 13]	–	1 ± 0.004	significant reduction of the tumor growth	detected in some tumors	–	PARP-1 enzyme inhibition, activated versus prodrug (PARP-1 enzyme): Activated compound is a much better PARP-1 inhibitor than the prodrug; time to caspase 8 activation ([3]; A549, 1 μM): ≤ 6 h; time to detection of glutathione attached to protein ([3]; A549, nonreducing immunoblot): ≤ 1 h; time to activation of stress kinase p38 ([3]; A549, phosphorylation persisted for 8 h): ≤ 15 min; cytotoxicity in combination with 14 (A549 cells): enhanced toxicity
O=C(c1cc(Cc2n[nH]c(=O)c3ccccc23)ccc1F)N1CCN(/[N+]([O-])=N/Oc2ccc([N+](=O)[O-])cc2[N+](=O)[O-])CC1 [Compound 5b]	4.70 to 5.52	1 ± 0.007	reduced growth of tumors to a lesser extent	detected in some tumors	strong apoptotic signal	parent compound still present ([2]; 4 mM GSH, after 2 half-lives, LC/MS): 25%; enhancement of reaction with GSH when GSTP1 present (recombinant GSTP1): over 10 fold; DNA strand break damage (Comet assay) (H1703 NSCLC cells): significant DNA strand break damage; parent compound in cell lysates (A549 NSCLC cells): not detected
CCOC(=O)N1CCN(/[N+]([O-])=N/Oc2ccc([N+](=O)[O-])cc2[N+](=O)[O-])CC1 [Compound 2, O^2-(2,4-dinitrophenyl) 1-[(4-ethoxycarbonyl)piperazin-1-yl]diazen-1-ium-1,2-diolate, reference compound]	–	1 ± 0.001	–	–	–	–
O=C(c1cc(Cc2n[nH]c(=O)c3ccccc23)ccc1F)N1CCN(C(=O)C2CC2)CC1 [Compound 1, olaparib, reference compound]	–	–	–	–	did not trigger apoptosis	–
CNc1ccc(C(=O)Oc2cc(O/N=[N+](\[O-])N(C)C)c([N+](=O)[O-])cc2[N+](=O)[O-])cc1 [Compound 8, PABA/NO, reference compound]	–	1 ± 0.003	–	–	–	–

From paper PMC3983374 (Journal of Medicinal Chemistry, 2014)
